The values below come from ChEMBL document CHEMBL1255453, “Affinity of ceftaroline and other beta-lactams for penicillin-binding proteins from Staphylococcus aureus and Streptococcus pneumoniae” (Antimicrob Agents Chemother, 2010).

Each structure is given as a SMILES string. In brackets after ≈: the same amount, converted by molar mass.

Test [1] deals with T1, Penicillin-binding protein 1A (Streptococcus pneumoniae serotype 4 (strain ATCC BAA-334 / TIGR4), UniProt Q04707).
T1 sequence (Q04707 whole entry): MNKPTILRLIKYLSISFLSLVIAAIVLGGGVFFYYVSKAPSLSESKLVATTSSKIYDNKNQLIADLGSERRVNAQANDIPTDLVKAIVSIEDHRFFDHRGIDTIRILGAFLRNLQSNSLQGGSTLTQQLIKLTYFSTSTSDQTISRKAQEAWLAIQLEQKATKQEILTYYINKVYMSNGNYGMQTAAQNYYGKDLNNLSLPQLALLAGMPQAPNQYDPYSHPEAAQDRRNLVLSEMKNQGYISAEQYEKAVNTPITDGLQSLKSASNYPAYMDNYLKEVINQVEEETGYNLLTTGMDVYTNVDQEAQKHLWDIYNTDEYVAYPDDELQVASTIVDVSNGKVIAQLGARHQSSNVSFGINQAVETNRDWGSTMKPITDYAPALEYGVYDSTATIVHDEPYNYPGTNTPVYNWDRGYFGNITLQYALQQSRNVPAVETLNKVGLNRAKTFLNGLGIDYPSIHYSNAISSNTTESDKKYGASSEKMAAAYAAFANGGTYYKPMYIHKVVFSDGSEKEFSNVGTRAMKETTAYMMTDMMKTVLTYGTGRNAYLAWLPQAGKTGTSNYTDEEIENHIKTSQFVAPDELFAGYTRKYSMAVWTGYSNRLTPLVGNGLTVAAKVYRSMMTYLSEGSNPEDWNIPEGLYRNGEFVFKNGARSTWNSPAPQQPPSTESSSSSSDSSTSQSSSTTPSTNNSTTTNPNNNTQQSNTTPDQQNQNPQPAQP
In words: Binding affinity to penicillin-resistant Streptococcus pneumoniae 24 PBP1A by competitive binding assay. The method in brief:
(§1)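 Whole pneumococcal cells grown to OD600 0.3 in Todd-Hewitt broth with 0.5% yeast extract, resuspended in 50 mM NaPO4 pH 7.0. Cells (10^8–5 × 10^8 CFU/ml) incubated with β-lactam 10 min at 37°C, then Bocillin FL 10 μg/ml, 15 min at 37°C. SDS-PAGE, 520 nm fluorescence; IC50 = 50% inhibition of Bocillin FL binding; 2 experiments.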

Test [2] deals with T2, Penicillin-binding protein 2x (Streptococcus pneumoniae serotype 4 (strain ATCC BAA-334 / TIGR4), UniProt P14677). In words: Binding affinity to penicillin-resistant Streptococcus pneumoniae 3413 PBP2X by competitive binding assay. In short, it runs like this: (§2)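 Whole pneumococcal cells were grown to OD600 0.3 in Todd-Hewitt broth plus 0.5% yeast extract, then resuspended in 50 mM NaPO4, pH 7.0. Cells at 10^8 to 5 × 10^8 CFU/ml were exposed to β-lactam for 10 min at 37°C, alongside a reference without drug. They were then labeled with 10 μg/ml Bocillin FL for 15 min at 37°C. Proteins were resolved by SDS-PAGE and fluorescence read at 520 nm. IC50 was taken as 50% inhibition of Bocillin FL binding, from 2 experiments.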

For test [3], the target named is T3, Penicillin-binding protein 2B (Streptococcus pneumoniae serotype 4 (strain ATCC BAA-334 / TIGR4), UniProt P0A3M5).
T3 sequence (P0A3M5 whole entry): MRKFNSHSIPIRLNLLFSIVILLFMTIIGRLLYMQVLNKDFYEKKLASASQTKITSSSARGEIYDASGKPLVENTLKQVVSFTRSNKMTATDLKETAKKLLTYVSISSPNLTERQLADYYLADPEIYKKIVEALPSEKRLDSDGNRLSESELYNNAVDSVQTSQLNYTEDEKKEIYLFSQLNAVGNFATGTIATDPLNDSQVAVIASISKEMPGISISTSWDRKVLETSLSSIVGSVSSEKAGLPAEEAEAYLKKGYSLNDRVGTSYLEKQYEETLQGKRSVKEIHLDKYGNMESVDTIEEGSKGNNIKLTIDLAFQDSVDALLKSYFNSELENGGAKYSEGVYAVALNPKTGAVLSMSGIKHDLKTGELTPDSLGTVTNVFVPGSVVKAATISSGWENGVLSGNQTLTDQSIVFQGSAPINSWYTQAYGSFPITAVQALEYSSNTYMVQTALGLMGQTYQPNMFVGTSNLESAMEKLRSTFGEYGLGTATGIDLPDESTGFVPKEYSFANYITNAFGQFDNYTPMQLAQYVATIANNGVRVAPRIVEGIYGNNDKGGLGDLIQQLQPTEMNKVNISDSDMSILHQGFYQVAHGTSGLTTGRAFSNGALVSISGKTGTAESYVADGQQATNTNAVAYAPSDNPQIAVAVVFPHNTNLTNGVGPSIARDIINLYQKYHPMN
Kind of test: Binding affinity to against penicillin-susceptible Streptococcus pneumoniae 1076 PBP2B by competitive binding assay. In short, it runs like this:
as §1

Test [4] has as its target T1, Penicillin-binding protein 1A. In words: Binding affinity to against penicillin-susceptible Streptococcus pneumoniae 1076 PBP1A by competitive binding assay. In short, it runs like this:
as §1

The target of test [5] is T2, Penicillin-binding protein 2x. Kind of test: Binding affinity to penicillin-resistant Streptococcus pneumoniae 24 PBP2X by competitive binding assay. The method in brief:
as §2

Test [6] can be described thus: Binding affinity to penicillin-resistant Streptococcus pneumoniae 2527 PBP3 by competitive binding assay. In short, it runs like this:
as §2

The target of test [7] is T4, Penicillin-binding protein 2x (Streptococcus pneumoniae serotype 4 (strain ATCC BAA-334 / TIGR4), UniProt P14677).
T4 sequence (P14677 whole entry): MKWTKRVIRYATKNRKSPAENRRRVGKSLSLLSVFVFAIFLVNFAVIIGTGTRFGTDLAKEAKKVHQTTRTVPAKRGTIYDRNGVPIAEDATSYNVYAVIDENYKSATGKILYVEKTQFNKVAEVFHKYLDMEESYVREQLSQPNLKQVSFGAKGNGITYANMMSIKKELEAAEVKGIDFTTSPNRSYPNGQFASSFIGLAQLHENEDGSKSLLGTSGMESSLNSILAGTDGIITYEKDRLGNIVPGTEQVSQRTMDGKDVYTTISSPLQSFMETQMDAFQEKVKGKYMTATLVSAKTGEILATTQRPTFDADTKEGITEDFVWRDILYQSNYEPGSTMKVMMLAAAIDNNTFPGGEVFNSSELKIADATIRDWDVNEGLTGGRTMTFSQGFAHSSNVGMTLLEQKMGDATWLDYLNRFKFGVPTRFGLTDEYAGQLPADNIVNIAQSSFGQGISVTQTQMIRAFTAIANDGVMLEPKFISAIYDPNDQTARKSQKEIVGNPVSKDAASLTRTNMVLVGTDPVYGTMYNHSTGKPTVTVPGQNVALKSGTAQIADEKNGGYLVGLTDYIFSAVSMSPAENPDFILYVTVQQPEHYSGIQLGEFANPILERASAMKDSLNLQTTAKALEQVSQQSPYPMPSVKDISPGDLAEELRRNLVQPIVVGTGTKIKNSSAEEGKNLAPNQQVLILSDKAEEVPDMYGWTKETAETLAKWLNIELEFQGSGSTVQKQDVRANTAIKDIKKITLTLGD
In words: Binding affinity to against penicillin-susceptible Streptococcus pneumoniae 1076 PBP2X by competitive binding assay. The method in brief: as §1

With `CO/N=C(\C(=O)N[C@@H]1C(=O)N2C(C(=O)O)=C(COC(C)=O)CS[C@H]12)c1csc(N)n1` [CEFOTAXIME], the IC50 was 274 nM in test [1]; 8.78 µM in test [2]; greater than 70.3 µM in test [3]; 220 nM in test [4]; 2200 nM in test [5]; 0.1 µg/mL (≈ 0.22 µM) in test [6]. Moreover, the IC50 in test [7] is 549 nM.
`CO/N=C(\C(=O)N[C@@H]1C(=O)N2C(C(=O)O)=C(CSc3nc(=O)c(O)nn3C)CS[C@H]12)c1csc(N)n1` [CEFTRIAXONE]: the IC50 in test [1] was 451 nM; in test [2] it was 7.21 µM; in test [3], greater than 57.7 µM; in test [4], 180 nM; in test [5] it was 1800 nM; in test [6], 0.25 µg/mL (≈ 0.451 µM). In test [7], this compound gave a concentration for half-maximal inhibition (IC50) of 180 nM.

Usually IC50 stands for the concentration at which inhibition is half-maximal. A high value points to lower potency.
